In ChEMBL document CHEMBL1240430, “Design & synthesis of 2-(substituted aryloxy)-5-(substituted benzylidene)-3-phenyl-2,5-dihydro-1H-[1,2,4] triazin-6-one as potential anticonvulsant agents” (Eur J Med Chem, 2010):
Activity calls are given as the source filed them. The rule behind the calls is not given here.

Experiments:
Mus musculus [1] = experiment: Anticonvulsant activity in ip dosed albino mouse assessed as protection against MES-induced seizures after 0.5 hrs; type: functional
Procedure, shortened: (§1)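 Male albino mice (20-25 g) given test compounds i.p., suspended in 30% PEG 200, at 0.01 ml/g body weight, at 30, 100 and 300 mg/kg to 1–6 animals. Seizure protection checked 0.5 h and 4 h after dosing. Value is the minimal dose protecting 50% or more of animals.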

Mus musculus [2] = experiment: Anticonvulsant activity in ip dosed albino mouse assessed as protection against MES-induced seizures after 4 hrs; type: functional; procedure, shortened: as §1
Mus musculus [3] = experiment: Anticonvulsant activity in ip dosed albino mouse assessed as protection against scPTZ-induced seizures after 0.5 hrs; type: functional; procedure, shortened: as §1
[4] = Neurotoxicity against ip dosed albino mouse assessed as inability of animal to maintain equilibrium on rod for 1 min after 0.5 hrs by rotarod test; conditions: in vivo
Mus musculus [5] = experiment: Anticonvulsant activity in ip dosed albino mouse assessed as protection against scPTZ-induced seizures after 4 hrs; type: functional; procedure, shortened: as §1
Mus musculus [6] = experiment: Reduction of immobility time in albino Swiss mouse at 100 mg/kg, ip pretreated for 1 hrs by forced swimming test; type: functional; conditions: route intraperitoneal
[7] = Neurotoxicity against ip dosed albino mouse assessed as inability of animal to maintain equilibrium on rod for 1 min after 4 hrs by rotarod test; conditions: in vivo

Row | SMILES | ED50 (Mus musculus [1]) [mg/kg] | ED50 (Mus musculus [2]) | ED50 (Mus musculus [3]) [mg/kg] | TD50 at 0.5 h [4] [mg/kg] | ED50 (Mus musculus [5]) | Time (Mus musculus [6]) [s] | TD50 at 4 h [7] [mg/kg]
1 | O=C1NC(=O)C(c2ccccc2)(c2ccccc2)N1 [PHENYTOIN] | 30 | 30 mg/kg | – | – | – | – | –
2 | COc1ccc(/C=C2/N=C(c3ccccc3)N(C(=O)c3ccc(C)cc3)NC2=O)cc1 | 100 | 100 mg/kg | 30 | 300 | 30 mg/kg | 151.5 | 300
3 | O=C1NN(C(=O)c2ccc(Cl)cc2)C(c2ccccc2)=N/C1=C/c1ccccc1 | 100 | 300 mg/kg | 100 | 300 | 300 mg/kg | – | 300
4 | O=C1NN(C(=O)c2ccccc2Cl)C(c2ccccc2)=N/C1=C/c1ccccc1Cl | 30 | 30 mg/kg | 30 | 300 | 100 mg/kg | 148.17 | 300
5 | Cc1ccc(/C=C2/N=C(c3ccccc3)N(C(=O)COc3ccccc3)NC2=O)cc1 | 300 | 300 mg/kg | 300 | – | inactive | – | –
6 | COc1ccc(/C=C2/N=C(c3ccccc3)N(C(=O)c3ccc(Cl)cc3)NC2=O)cc1 | 100 | inactive | 100 | 300 | 300 mg/kg | – | 300
7 | CCCC(CCC)C(=O)[O-].[Na+] [VALPROATE SODIUM] | – | – | 300 | – | inactive | – | –
8 | Cc1ccc(C(=O)N2NC(=O)/C(=C\c3ccc(O)cc3)N=C2c2ccccc2)cc1 | 30 | 100 mg/kg | 100 | – | 300 mg/kg | 147.33 | –
9 | Cc1ccc(/C=C2/N=C(c3ccccc3)N(C(=O)c3ccc(C)cc3)NC2=O)cc1 | 100 | 100 mg/kg | 30 | 300 | 30 mg/kg | 145.83 | –
10 | Cc1ccc(/C=C2/N=C(c3ccccc3)N(C(=O)c3ccc(Cl)cc3)NC2=O)cc1 | 100 | 300 mg/kg | 100 | – | 100 mg/kg | – | –
11 | O=C1NN(C(=O)c2ccc(F)cc2)C(c2ccccc2)=N/C1=C/c1ccc(O)cc1 | 300 | inactive | 300 | – | inactive | – | –
12 | Cc1ccc(/C=C2/N=C(c3ccccc3)N(C(=O)Cc3ccc(Cl)cc3)NC2=O)cc1 | 100 | 300 mg/kg | 100 | 300 | 300 mg/kg | – | 300
13 | NC(=O)N1c2ccccc2C=Cc2ccccc21 [CARBAMAZEPINE] | – | – | – | – | – | 169 | –
